Beta apoptosis – blocks beta cell apoptosis. INS-1E cytokine-induced death, ATP luminescence, 48 h; percent of positive-control rescue, neutral wells zero. protection from apoptosis, % (no concentration beside the values). 300,000 compounds, 0.8% hits. AID 435005;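 active means Every replicate reaches about 75%, or at least half do and their mean reaches it too, limit read from the data; inconclusive means At least half of replicates reach the limit but their mean does not; inactive means Under half of replicates reach the limit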;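 further: higher means more ATP so stronger rescue from cytokine killing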
Mdm2-MdmX inh – inhibitors of human Mdm2/MdmX interaction; SaOS-2 split-luciferase Mdm2/MdmX complementation, luminescence; 330,000 compounds, 3% hits; AID 485346; inhibition, % at 8 µM; O15151+Q00987;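 active means inhibition of at least 50% at 8 µM in the primary screen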
Target sequence (O15151 whole entry, looked up): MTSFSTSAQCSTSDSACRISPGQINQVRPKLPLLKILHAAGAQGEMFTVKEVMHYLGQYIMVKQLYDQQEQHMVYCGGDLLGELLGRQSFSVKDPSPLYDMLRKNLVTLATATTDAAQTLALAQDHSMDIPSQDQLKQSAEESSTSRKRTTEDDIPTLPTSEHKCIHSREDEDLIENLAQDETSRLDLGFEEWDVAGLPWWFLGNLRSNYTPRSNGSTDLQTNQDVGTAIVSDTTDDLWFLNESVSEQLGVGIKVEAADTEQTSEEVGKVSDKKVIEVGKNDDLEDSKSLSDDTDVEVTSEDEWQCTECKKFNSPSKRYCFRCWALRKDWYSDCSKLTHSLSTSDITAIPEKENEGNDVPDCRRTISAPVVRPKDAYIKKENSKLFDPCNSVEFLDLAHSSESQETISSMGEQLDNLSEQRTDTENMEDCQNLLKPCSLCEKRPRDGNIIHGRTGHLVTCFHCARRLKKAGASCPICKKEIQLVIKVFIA
Target sequence (Q00987 whole entry, looked up): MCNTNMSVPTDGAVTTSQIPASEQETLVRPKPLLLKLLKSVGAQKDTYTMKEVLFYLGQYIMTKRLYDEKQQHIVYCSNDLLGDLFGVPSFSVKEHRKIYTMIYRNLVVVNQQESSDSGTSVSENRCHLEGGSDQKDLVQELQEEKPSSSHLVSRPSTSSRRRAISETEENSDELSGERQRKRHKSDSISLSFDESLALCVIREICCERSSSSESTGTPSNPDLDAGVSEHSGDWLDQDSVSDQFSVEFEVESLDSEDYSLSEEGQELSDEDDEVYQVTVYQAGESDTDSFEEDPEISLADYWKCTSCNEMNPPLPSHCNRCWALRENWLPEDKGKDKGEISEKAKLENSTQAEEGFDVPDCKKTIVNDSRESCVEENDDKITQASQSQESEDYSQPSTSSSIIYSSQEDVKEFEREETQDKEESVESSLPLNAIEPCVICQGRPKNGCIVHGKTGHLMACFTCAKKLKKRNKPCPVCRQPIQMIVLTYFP
Calb FLC – C. albicans growth modulation with fluconazole | C. albicans CaCi-2 (fluconazole-resistant clinical isolate) + fluconazole, Alamar Blue growth, 48 h | growth inhibition, % (test concentration not listed) | 300,000 compounds, 0.57% hits;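 active means growth inhibition above about 58% in most replicates, limit read from the data, passing the limit was not always enough; inconclusive means exactly half the replicates above a set limit; inactive means most replicates below a set limit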;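 further: all wells also contain fluconazole at 8 µg/ml as a sub-toxic cotreatment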
T cruzi repl – T. cruzi replication inhibition | inhibition, % (test concentration not listed) | 300,000 compounds, 1.4% hits | T. cruzi beta-gal in NIH3T3, luminescence, 90 h | AID 1885;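 active means mean inhibition across valid replicates above about 55%, limit read from the data; inconclusive means mean below that limit but half or more replicates reach it; inactive means mean below it, under half of replicates reach it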;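 further: signal also drops with host cell toxicity which is not excluded here; higher percent means less beta-gal luminescence so fewer parasites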
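System: mouse NIH/3T3 fibroblasts infected with β-gal-expressing T. cruzi Tulahuen C4 / Input: NIH/3T3 cells, 5,000 per well / Buffer or medium: Low-serum DMEM with 2% FBS / Probe or stimulus: 5000 reporter trypomastigotes per well / Schedule: ≥90 h infection period, 3 h prior cell attachment / Measured by: GalScreen luminescence, 60 min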
SKKanGAS inh – SKKanGAS growth inhibition. 300,000 compounds, 1.3% hits. inhibition, % at 7.5 µM. S. pyogenes SKKanGAS, kanamycin growth, BacTiter-Glo, 6 h;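 active means mean replicate score, as percent of positive control median, at least 50; inconclusive means mean below 50 but one replicate at or above 50; inactive means mean and every replicate below 50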;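 further: strain carries kanamycin resistance gene driven by streptokinase promoter and grows in 40 µg/ml kanamycin; loss of luminescence reflects streptokinase promoter inhibition or plain growth inhibition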
CSC inhib – cancer stem cell inhibition; cancer stem cell-like cells viability, luminescence; inhibition, % at 7.5 µM; 300,000 compounds, 1.1% hits; AID 2717; in the data active means inhibition above about 75%; inconclusive means no clear call, values can overlap the other calls; tested in HMLE shEcad cells
Mdm2 MdmX conf – confirmation of human Mdm2/MdmX interaction inhibitors. shares compounds with Mdm2-MdmX inh. Mdm2-MdmX binding, luminescent assay. inhibition, % at 8 µM. 10,000 compounds, 55% hits. AID 489028; in the data active means inhibition above about 40%
FLuc counter – counter-screen for Mdm2/MdmX inhibitors: full-length luciferase; SaOS-2 full-length luciferase counterscreen, luminescence; shares compounds with Mdm2-MdmX inh; inhibition, % at 8 µM; 6,200 compounds, 77% hits;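 active means mean inhibition at 8 µM reaching about 37%, which flags the compound as non-specific, limit read from the data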;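 further: p53-null SaOS-2 cells with luciferase driven by a doxycycline-inducible promoter; compound on cells about two nights before reading with doxycycline added after day one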
Hits are given with their value; – = inactive; ? = inconclusive; · = not tested or not shown; + = active, no number. Rows were chosen to be rich in hits. Some 5.7% of all compounds tested hit in one or more screens of this group.

SMILES	Beta apoptosis	Mdm2-MdmX inh	Calb FLC	T cruzi repl	SKKanGAS inh	CSC inhib	Mdm2 MdmX conf	others
CC1=NOC2(C1)N(C)c1ccccc1C2(C)C (stereo not drawn)	–	–	?	–	–	–	·
Cc1nnc(SCC(=O)N2CCC(c3noc4ccc(F)cc34)CC2)s1	–	78	–	–	–	–	69	FLuc counter=–
O=C(N/N=C/c1ccccc1O)C1CC(=O)N(c2ccc(Cl)cc2)C1 (stereo not drawn)	84	76	–	–	–	–	59	FLuc counter=37
CN(CCOc1ccccc1)C(=O)c1cc(S(=O)(=O)N2CCCCC2)ccc1Cl	–	–	–	–	–	–	·
Cc1ccc(N(CC(=O)NCCc2ccc(Cl)cc2)S(=O)(=O)c2c(C)noc2C)cc1	–	–	–	–	–	–	·
COc1ccc(C(=O)Nc2nnc(Cc3ccccc3)s2)c(OC)c1	–	–	–	–	–	–	·
Cc1cc(C)n(-c2nc3ccccc3[nH]c2=O)n1	–	–	–	–	–	–	·
CC1=CC(C)[C@H](/C=N/n2c(=O)[nH]c3c([nH]c4ccc(Br)cc43)c2=O)C(C)C1 (stereo partly drawn)	–	98	–	64	–	+	–
CN(C)c1ccc(N=Nc2nc3ccccc3n2C)cc1	–	59.6	–	–	–	–	49.5	FLuc counter=46.2
CCOc1ncccc1C(=O)OCC(=O)Nc1nnc(-c2ccccc2)o1	–	–	–	–	–	–	·
CCc1c(C#N)c(SCCC(=O)Nc2ccc(F)cc2)nc2c1C(=O)CC(C)(C)C2	–	55.5	–	56.2	–	–	–
Cc1ccc(/C=N/NC(=O)C2CC(=O)N(c3ccccc3)C2)s1 (stereo not drawn)	–	–	–	–	–	–	·
CCN(CC(=O)Nc1ccc(OC)cc1)C(=O)c1ccccc1Sc1ccccc1C#N	–	–	–	–	–	–	·
O=[N+]([O-])c1c(Nc2ccc(O)cc2)cc(Cl)c2nonc12	99.8	100.3	86.6	64.1	–	91.3	100.2	FLuc counter=–
c1ccc(-c2c[n+]3c(n2-c2ccccc2)CCC3)cc1	–	–	–	–	–	–	·
CCCN(CCC)S(=O)(=O)c1ccc(C(=O)Nc2nnc(-c3cc(OC)cc(OC)c3)o2)cc1	·	51	–	58	102	–	–
O=C(Nc1nc(-c2ccccc2)c(-c2ccccc2)s1)c1ccc(S(=O)(=O)N2CCCC2)cc1	–	59.4	–	–	–	–	–
COc1cc(/C=C2\SC(N)=NC2=O)ccc1OCC(=O)Nc1ccc(C)cc1	–	56.5	–	–	–	–	–
Cc1ccc(S(=O)(=O)c2c(N)n(/N=C/c3ccco3)c3nc4ccccc4nc23)cc1C	–	–	–	–	–	–	·
O=C(O)c1ccccc1Nc1cc(Cl)c2nonc2c1[N+](=O)[O-]	–	–	–	–	–	–	·
Cc1sc2ncnc(Sc3nnnn3-c3ccc(Cl)cc3)c2c1C	–	101	–	–	?	–	79	FLuc counter=54
COc1cc(/C=C2\SC(=O)NC2=O)ccc1Oc1ccc([N+](=O)[O-])cc1[N+](=O)[O-]	–	–	–	–	–	–	·
COc1cc(C(=O)/C=C/c2cccnc2)ccc1O	·	51	–	–	–	–	–
COc1ccc(-c2oc3ncnc(NCCN4CCOCC4)c3c2-c2ccc(OC)cc2)cc1	–	80	–	?	–	–	–
Cc1cc(C)c2sc(N(CCCN(C)C)C(=O)c3ccc(S(=O)(=O)N(C)C4CCCCC4)cc3)nc2c1	·	97	–	55	–	–	48	FLuc counter=79
SMILES	Beta apoptosis	Mdm2-MdmX inh	Calb FLC	T cruzi repl	SKKanGAS inh	CSC inhib	Mdm2 MdmX conf	others
S=C(NCCNCc1ccccc1)NC1CCCCC1	–	51	–	–	–	–	–
CCC(=O)c1cn(CC(=O)Nc2cc(C)ccc2C)c2ccccc12	–	–	–	–	–	–	·
CCc1ccc2nc(N(CCCN(C)C)C(=O)c3ccc(S(=O)(=O)N(C)C4CCCCC4)cc3)sc2c1	–	66	–	–	–	–	48	FLuc counter=56
O=C(O)COc1ccccc1/C=N/NC(=O)c1cc(-c2ccc(Cl)cc2)nc2ccccc12	–	–	–	–	–	–	·
CN1C(C(=O)NCc2ccco2)CC2Cn3c(nc4cc(Cl)c(Cl)cc43)C21 (stereo not drawn)	–	–	–	–	–	–	·
O=C1C=C(Nc2ccccc2)c2ccccc2C1=O	·	53	–	–	68	·	–
O=C(CCl)NCc1c(Cl)cccc1-n1cccc1	–	56	–	–	–	–	41	FLuc counter=–
C=CCOC(=O)Cn1cnc2c(sc3nc(C)cc(C)c32)c1=O	–	–	–	–	–	–	·
O=C(N/N=C/c1ccccn1)c1cc(-c2ccc(Cl)cc2)nc2ccccc12	–	76.0	60.8	–	61.5	–	–
CC(C)(C)c1ccc(NC(=O)c2ccsc2)cc1	–	–	–	–	–	–	·
Cc1ccc(-n2nc3c(N4CCC(C(=O)N5CCCCCC5)CC4)nnc(C)c3c2C)cc1	–	–	–	–	–	–	·
O=C(COc1ccc(Cl)c2cccnc12)N1CCOCC1	–	–	·	·	·	·	·
O=C(c1ccc(S(=O)(=O)c2ccccc2Cl)c([N+](=O)[O-])c1)N1CCN(Cc2ccccc2)CC1	–	83.9	–	–	–	–	75.0	FLuc counter=–
COc1ccc(NS(=O)(=O)c2cc(C)ccc2NC(=O)c2cc(C)oc2C)cc1	–	64	–	–	–	–	58	FLuc counter=126
COc1nnc(-c2ccc(N3CCCCC3)c(NC(=O)C3CCCCC3)c2)c2ccccc12	79	90	?	–	–	–	–
Cc1ccc(S(N)(=O)=O)cc1NC(=O)C(c1ccccc1)c1ccccc1	–	–	–	–	–	–	·
O=C(Nc1cccc(-c2cnc3ccccc3n2)c1)c1cccc(NC(=O)c2ccco2)c1	–	68	–	–	–	·	65	FLuc counter=88
Clc1ccc(-c2nnnn2-c2ccc(Cl)cc2)cc1	–	–	–	–	–	–	·
Cc1ccc(-n2c(C)cc(/C=C3/SC(=O)N(CC(=O)N4CCOCC4)C3=O)c2C)nc1	–	–	–	–	–	–	·
Cc1cccc(NC(=S)N2CCn3cccc3C2c2cccnc2)c1 (stereo not drawn)	–	–	–	–	–	–	·
CC[n+]1c(/C=C2/C=C(C)CC(C)(C)C2)sc2ccc(OC)cc21	–	54	–	–	–	–	–	FLuc counter=57
